In ChEMBL document CHEMBL1955833, “Wnt inhibition correlates with human embryonic stem cell cardiomyogenesis: a structure-activity relationship study based on inhibitors for the Wnt response” (J Med Chem, 2012):
The source made the active and inactive calls. No cut-off for these calls is given here.

Columns and labels:
HEK-293T [1] = assay: Cytotoxicity against human HEK293T cells at 0.2 to 20 uM after 24 hrs by alamar blue assay; type: cell-based
H9 [2] = assay: Cardiogenic activity in human H9 cells after 14 days by MYH6-mCherry reporter gene assay relative to 4-[(1R,2S,6R,7S)-3,5-dioxo-4-azatricyclo[5.2.1.0~2,6~]dec-8-en-4-yl]-N-quinolin-8-ylbenzamide; type: functional
How it was run: (§1)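 hESC embryoid bodies grown to day 4, dissociated to single cells and plated in 384-well format with serial compound dilutions. At day 10 switched to serum-free medium with T3. At day 14 moved to PBS and imaged for red fluorescence. Total area and intensity of the MYH6-mCherry reporter were quantified per well and expressed as percent cardiogenesis, with the reference set to 100% at its maximum.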

[3] = Chemical stability in phosphate buffer pH 7.4 at 10 uM after 30 hrs by HPLC analysis; type: physicochemical; settings: pH 7.4, 30 h
How it was run: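 Degradation followed by HPLC, and half-life determined where degradation occurred.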

HEK-293T [4] = assay: Inhibition of human recombinant TGFbeta2-induced Smad signaling in HEK293T cells at 0.01 to 5 uM by luciferase reporter gene assay; type: cell-based
How it was run: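 HEK293T cells carrying a SMAD response element reporter were stimulated with human recombinant TGFβ2. Compounds were incubated at 0.01, 0.1, 1 and 5 μM. Percent inhibition of the SMAD response was calculated relative to DMSO vehicle controls.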

[5] = Inhibition of beta-catenin-dependent canonical Wnt3A pathway in human HEK293T cells at 1 uM by luciferase reporter gene assay; type: cell-based; settings: HEK-293T
How it was run: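 HEK293T cells transiently co-transfected with Super(8x)TOPflash (TCF-firefly luciferase), TK-Renilla luciferase for normalization, and a Wnt3A-expressing vector to activate the pathway. Compounds tested at a single concentration of 1 μM, alongside untreated and DMSO vehicle controls. Firefly signal normalized to Renilla.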

[6] = Inhibition of beta-catenin-dependent canonical Wnt3 pathway in human HEK293T cells by luciferase reporter gene assay; type: cell-based; settings: HEK-293T
Embryonic stem cell = assay: Cardiogenic activity in human embryonic stem cells at 50 uM by MYH6 reporter gene assay relative to control; type: functional, cell-based
H9 [7] = assay: Cardiogenic activity in human H9 cells at < 0.15 uM after 14 days by MYH6-mCherry reporter gene assay relative to 4-[(1R,2S,6R,7S)-3,5-dioxo-4-azatricyclo[5.2.1.0~2,6~]dec-8-en-4-yl]-N-quinolin-8-ylbenzamide; type: functional, cell-based; how it was run: as §1

IC50 [6] | Structure (SMILES) | Activity (H9 [2]) | inhibition [5] | also measured
– | O=C(Nc1cccc2cccnc12)c1ccc(N2C(=O)[C@@H]3[C@H](C2=O)[C@@H]2C=C[C@H]3C2)cc1 | Dose-dependent effect | – | Activity (HEK-293T [1]): Non-toxic; Stability [3]: Stable; inhibition (HEK-293T [4]): < 20%
194 nM | O=C1c2ccccc2-c2cccc(NC(=O)[C@H]3CC[C@H](N4C(=O)[C@@H]5[C@@H]6CC[C@@H](C6)[C@@H]5C4=O)CC3)c21 | Dose-dependent effect | 88% | Activity (H9 [2]; record 2): 104%
152 nM | O=C1[C@@H]2[C@@H]3CC[C@@H](C3)[C@@H]2C(=O)N1[C@H]1CC[C@H](C(=O)Nc2cncc(O)c2)CC1 | Dose-dependent effect | 86% | Activity (H9 [2]; record 2): 61%
190 nM | CCOc1ccccc1NC(=O)[C@H]1CC[C@H](N2C(=O)[C@@H]3[C@@H]4CC[C@@H](C4)[C@@H]3C2=O)CC1 | – | 78% | –
23 nM | CC(=O)c1ccccc1NC(=O)[C@H]1CC[C@@H](N2C(=O)[C@@H]3[C@@H]4CC[C@@H](C4)[C@@H]3C2=O)CC1 | Dose-dependent effect | 91% | Activity (H9 [2]; record 2): 72%
728 nM | COc1ccc(/C=C2/SC(=S)N(CCCC(=O)O)C2=O)cc1OC | – | – | Activity (HEK-293T [1]): Non-toxic; Activity (Embryonic stem cell): Active
6 nM | CC(=O)c1ccccc1NC(=O)[C@H]1CC[C@H](N2C(=O)[C@@H]3[C@@H]4CC[C@@H](C4)[C@@H]3C2=O)CC1 | 78% | 91% | Activity (H9 [7]): Active; Stability [3]: Stable; inhibition (HEK-293T [4]): < 20%
1590 nM | O=C(Nc1cccc2ccccc12)c1ccc(N2C(=O)[C@@H]3[C@@H]4CC[C@@H](C4)[C@@H]3C2=O)cc1 | 8% | 41% | –
67 nM | COC(=O)c1ccccc1NC(=O)[C@H]1CC[C@H](N2C(=O)[C@@H]3[C@@H]4CC[C@@H](C4)[C@@H]3C2=O)CC1 | Dose-dependent effect | 86% | Activity (H9 [2]; record 2): 38%
161 nM | O=C1[C@@H]2[C@@H]3CC[C@@H](C3)[C@@H]2C(=O)N1[C@H]1CC[C@H](C(=O)Nc2cccc3cnccc23)CC1 | – | 87% | –
57 nM | O=C1[C@@H]2[C@@H]3CC[C@@H](C3)[C@@H]2C(=O)N1[C@H]1CC[C@@H](C(=O)Nc2cccc3cccnc23)CC1 | Dose-dependent effect | 90% | Activity (H9 [2]; record 2): 65%
317 nM | N#Cc1ccc(NC(=O)c2ccc(N3C(=O)[C@@H]4[C@@H]5CC[C@@H](C5)[C@@H]4C3=O)cc2)cc1 | 1% | 70% | –
– | O=C1[C@@H]2[C@@H]3CC[C@@H](C3)[C@@H]2C(=O)N1c1ccc2c(c1)C(=O)N(c1cccc3cccnc13)C2=O | – | 15% | –
37 nM | COc1cc(Br)ccc1NC(=O)[C@H]1CC[C@H](N2C(=O)[C@@H]3[C@@H]4CC[C@@H](C4)[C@@H]3C2=O)CC1 | Dose-dependent effect | 82% | Activity (H9 [2]; record 2): 20%; inhibition (HEK-293T [4]): < 20%
– | O=C(Nc1ccccc1O)c1ccc(N2C(=O)[C@@H]3[C@@H]4CC[C@@H](C4)[C@@H]3C2=O)cc1 | – | 33% | –
7 nM | O=C1CCCc2cccc(NC(=O)[C@H]3CC[C@H](N4C(=O)[C@@H]5[C@@H]6CC[C@@H](C6)[C@@H]5C4=O)CC3)c21 | 176% | 92% | Activity (H9 [7]): Active; inhibition (HEK-293T [4]): < 20%
590 nM | CC(=O)c1ccc(NC(=O)[C@H]2CC[C@H](N3C(=O)[C@@H]4[C@@H]5CC[C@@H](C5)[C@@H]4C3=O)CC2)cn1 | 3% | 56% | inhibition (HEK-293T [4]): < 20%
55 nM | O=C1[C@@H]2[C@@H]3CC[C@@H](C3)[C@@H]2C(=O)N1[C@H]1CC[C@H](C(=O)Nc2cncc3ccccc23)CC1 | Dose-dependent effect | 89% | Activity (H9 [2]; record 2): 119%
169 nM | O=C1[C@@H]2[C@@H]3CC[C@@H](C3)[C@@H]2C(=O)N1[C@H]1CC[C@H](C(=O)Nc2cccnc2Cl)CC1 | Dose-dependent effect | 13% | Activity (H9 [2]; record 2): 56%
484 nM | O=C1[C@@H]2[C@@H]3CC[C@@H](C3)[C@@H]2C(=O)N1[C@H]1CC[C@H](C(=O)Nc2ccccc2O)CC1 | – | 76% | –
604 nM | O=C1[C@@H]2[C@@H]3CC[C@@H](C3)[C@@H]2C(=O)N1[C@H]1CC[C@H](C(=O)Nc2cccc3ncccc23)CC1 | – | 68% | –

IC50 [6] | Structure (SMILES) | Activity (H9 [2]) | inhibition [5] | also measured
95 nM | O=C1[C@@H]2[C@@H]3CC[C@@H](C3)[C@@H]2C(=O)N1[C@H]1CC[C@H](C(=O)Nc2nccc3ccccc23)CC1 | Dose-dependent effect | 88% | Activity (H9 [2]; record 2): 84%
– | CN(C)c1ccc(NC(=O)c2ccc(N3C(=O)[C@@H]4[C@@H]5CC[C@@H](C5)[C@@H]4C3=O)cc2)cc1 | – | 25% | –
314 nM | O=C(Nc1cccc2cccnc12)c1ccc(N2C(=O)[C@@H]3[C@H]4CC[C@H](CC4)[C@@H]3C2=O)cc1 | 2% | 87% | –
605 nM | O=C(Nc1cccc2cccnc12)c1ccc(N2C(=O)C3C(C2=O)[C@H]2CC[C@@H]3O2)cc1 (some centres not stated) | 2% | 49% | –
– | CC(=O)c1ccc(NC(=O)c2ccc(N3C(=O)[C@@H]4[C@@H]5CC[C@@H](C5)[C@@H]4C3=O)cc2)cc1 | – | 41% | –
– | O=C(Nc1cccc2cccnc12)c1cccc(N2C(=O)[C@@H]3[C@@H]4CC[C@@H](C4)[C@@H]3C2=O)c1 | – | 0% | –
109 nM | O=C1[C@@H]2[C@@H]3CC[C@@H](C3)[C@@H]2C(=O)N1[C@H]1CC[C@H](C(=O)Nc2ccnc3ccccc23)CC1 | – | 90% | –
– | O=C1[C@@H]2[C@@H]3CC[C@@H](C3)[C@@H]2C(=O)N1c1ccc(CNc2cccc3cccnc23)cc1 | – | 45% | –
1180 nM | CC1[C@H]2CC[C@@H]1[C@@H]1C(=O)N(c3ccc(C(=O)Nc4cccc5cccnc45)cc3)C(=O)[C@@H]12 (some centres not stated) | – | 76% | –
– | COc1ccc(NC(=O)c2ccc(N3C(=O)[C@@H]4[C@@H]5CC[C@@H](C5)[C@@H]4C3=O)cc2)cc1 | – | 50% | –
7 nM | CC(=O)c1ncccc1NC(=O)[C@H]1CC[C@H](N2C(=O)[C@@H]3[C@@H]4CC[C@@H](C4)[C@@H]3C2=O)CC1 | 145% | 79% | Activity (H9 [7]): Active; inhibition (HEK-293T [4]): < 20%
80 nM | O=C1[C@@H]2[C@@H]3CC[C@@H](C3)[C@@H]2C(=O)N1[C@H]1CC[C@H](C(=O)Nc2ccncc2)CC1 | 3% | 84% | –
4 nM | O=C1[C@@H]2[C@@H]3CC[C@@H](C3)[C@@H]2C(=O)N1[C@H]1CC[C@H](C(=O)Nc2cccc3cccnc23)CC1 | 145% | 89% | Activity (H9 [7]): Active; inhibition (HEK-293T [4]): < 20%
24 nM | O=C(Nc1cccc2cccnc12)c1ccc(N2C(=O)[C@@H]3[C@@H]4CC[C@@H](C4)[C@@H]3C2=O)cc1 | Dose-dependent effect | 93% | Activity (H9 [2]; record 2): 75%
412 nM | O=C(Nc1cccc2cccnc12)c1ccc(N2C(=O)[C@@H]3[C@H](C2=O)[C@@H]2C=C[C@H]3CC2)cc1 | – | 83% | –
215 nM | COc1ccccc1NC(=O)c1ccc(N2C(=O)[C@@H]3[C@@H]4CC[C@@H](C4)[C@@H]3C2=O)cc1 | 8% | 84% | –
120 nM | O=C1[C@@H]2[C@@H]3CC[C@@H](C3)[C@@H]2C(=O)N1[C@H]1CC[C@H](C(=O)Nc2cccnc2)CC1 | 15% | 89% | Stability [3]: Stable; inhibition (HEK-293T [4]): < 20%
109 nM | O=C1[C@@H]2[C@@H]3CC[C@@H](C3)[C@@H]2C(=O)N1[C@H]1CC[C@H](C(=O)Nc2ccccn2)CC1 | 3% | 82% | –
– | Cc1cc(/C=C/c2ccc3cc(N(C)C)ccc3[n+]2C)c(C)n1-c1ccccc1 | – | – | Activity (HEK-293T [1]): Toxic
– | O=C(Nc1cccc2cccnc12)c1ccc(N2C(=O)[C@@H]3[C@@H]4CC[C@@H](C4)[C@@H]3C2=O)o1 | – | 0% | –
